From ChEMBL document CHEMBL5346935, “Novel O-benzylcinnamic acid derivative L26 treats acute lung injury in mice by MD-2” (Eur J Med Chem, 2023)
The source made the active and inactive calls. No cut-off for these calls is given here.

What was measured:
[1] = (§1) Antiinflammatory activity in LPS-induced HEK-Blue hTLR4 cells assessed as reduction in alkaline phosphatase activity at 10 uM pretreated with compound for 0.5 hr followed by LPS induction and measured after 24 hrs; type: functional, Homo sapiens; set-up: scale not given: the % may be the effect or the level left; settings: time 24.5 hrs
Procedure, shortened: (§2)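 HEK-Blue-TLR4 cells (2×10^4/well, DMEM with 10% FBS) were grown for 24 h, then pretreated with compound or DMSO for 0.5 h. LPS was added at 0.5 µg/mL for 24 h. Supernatant ALP activity was read at 405 nm with a kit. Values are mean ± SEM of three independent experiments.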

HEK-Blue hTLR4 = test: as §1; type: functional; settings: Homo sapiens, time 24.5 hrs; procedure, shortened: as §2
Mus musculus [2] = test: Antiinflammatory activity in LPS-induced C57BL/6 mouse acute lung injury model assessed as decrease in BALF ALP level at 5 mg/kg, po administered every 12 hrs for 36 hrs followed by LPS-induction for 12 hrs and measured at 6 hrs post LPS challenge by ELISA analysis; settings: time 54.0 hrs
[3] = AUC (0 to t) in Sprague-Dawley rat at 10 mg/kg, po measured at 5 to 24 hrs by UPLC-MS/MS analysis; type: ADME, organism-based; set-up: dose 10 mg/kg, time upper 24 hrs, time lower 5 hrs, route po; settings: in vivo
Procedure, shortened: (§3)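 Male SD rats (200 g ± 20 g, n = 6) were dosed orally by gavage at 10 mg/kg, suspended in CMC-Na with DMSO (<0.1%). Tail-vein blood was drawn at 5 min, 15 min, 30 min, 1, 2, 4, 6, 9, 12 and 24 h and centrifuged. Plasma supernatant was precipitated with an equal volume of acetonitrile and run on UPLC-MS/MS. Parameters came from a non-compartmental fit.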

[4] = Acute toxicity in ICR mouse assessed as pathological changes in spleen at 1000 to 1500 mg/kg, IG measured after 10 days by H and E staining method; type: organism-based; settings: in vivo, po, 240 h, dose 1000-1500 mg/kg, time 10 day
Procedure, shortened: (§4)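 ICR mice (27 g ± 1 g; n = 24 total) given a single oral gavage dose on day 1 in CMC-Na with DMSO (<0.1%), dosing solution 50 mg/mL. Untreated mice served as controls. After 10 days, mice were sacrificed under general anaesthesia. Heart, liver, lung, spleen and kidney were harvested for H&E pathology.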

Homo sapiens = organism: Homo sapiens; test: Binding affinity to human recombinant MD-2 assessed as reduction in binding of LPS to MD-2 at 1 uM by ELISA analysis
[5] = Acute toxicity in ICR mouse assessed as pathological changes in heart at 1000 to 1500 mg/kg, IG measured after 10 days by H and E staining method; type: organism-based; settings: in vivo, po, 240 h, dose 1000-1500 mg/kg, time 10 day; procedure, shortened: as §4
[6] = Acute toxicity in ICR mouse assessed as pathological changes in kidney at 1000 to 1500 mg/kg, IG measured after 10 days by H and E staining method; type: organism-based; settings: in vivo, po, 240 h, dose 1000-1500 mg/kg, time 10 day; procedure, shortened: as §4
[7] = Half life in Sprague-Dawley rat at 10 mg/kg, po measured at 5 to 24 hrs by UPLC-MS/MS analysis; type: ADME, organism-based; settings: in vivo, time 5-24 hrs; procedure, shortened: as §3
[8] = Tmax in Sprague-Dawley rat at 10 mg/kg, po measured at 5 to 24 hrs by UPLC-MS/MS analysis; type: ADME, organism-based; settings: in vivo, time 5-24 hrs; procedure, shortened: as §3
[9] = Cmax in Sprague-Dawley rat at 10 mg/kg, po measured at 5 to 24 hrs by UPLC-MS/MS analysis; type: ADME, organism-based; set-up: dose 10 mg/kg, time 5-24 hrs, route po; settings: in vivo; procedure, shortened: as §3
Mus musculus [10] = test: Antiinflammatory activity in LPS-induced C57BL/6 mouse acute lung injury model assessed as decrease in […] TNF-alpha mRNA expression level at 5 mg/kg, po administered every 12 hrs for 36 hrs followed by LPS-induction for 12 hrs and measured at 6 hrs post LPS challenge by q-RTPCR analysis; type: functional, organism-based; settings: time 54.0 hrs
Procedure, shortened: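 C57BL/6 mice (8 per group) were gavaged with 5 mg/kg in 0.5% CMC-Na every 12 h for 36 h. LPS (5 mg/kg) was instilled intratracheally 12 h after the last dose. Mice were euthanized 6 h later and lung TNF-α mRNA was measured by real-time qRT-PCR.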

RAW264.7 [11] = test: Binding affinity to MD-2 in mouse RAW264.7 cells assessed as reduction in LPS/MD-2/TLR4 polymers formation incubated for 12 hrs by immunoprecipitation assay; type: cell-based
RAW264.7 [12] = test: Antiinflammatory activity in LPS-induced mouse RAW264.7 cells assessed as decrease in LPS-induced IL-6 secretion pretreated for 30 mins followed by LPS-induction and measured after 24 hrs by ELISA analysis; type: functional, cell-based
Procedure, shortened: (§5)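 RAW 264.7 macrophages were pretreated for 30 min with 1–10 µM compound or DMSO vehicle, then stimulated with LPS (0.5 µg/mL). After 24 h, supernatant IL-6 and TNF-α were measured by ELISA. Results are mean ± SEM of triplicates, expressed as percent of the LPS group, with Student's t-test.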

Mus musculus [13] = test: Antiinflammatory activity in LPS-induced C57BL/6 mouse acute lung injury model assessed as decrease in total protein level at 5 mg/kg, po administered every 12 hrs for 36 hrs followed by LPS-induction for 12 hrs and measured at 6 hrs post LPS challenge; type: functional, organism-based; settings: time 54.0 hrs
Procedure, shortened: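 Same C57BL/6 regimen: 5 mg/kg oral in 0.5% CMC-Na every 12 h for 36 h, then intratracheal LPS 5 mg/kg 12 h later, with sacrifice at 6 h. BALF was collected by rinsing the left lung with saline 4 times and centrifuged (1000 rpm, 4 °C, 10 min). Supernatant protein was measured by BCA assay.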

[14] = Acute toxicity in ICR mouse assessed as pathological changes in lung at 1000 to 1500 mg/kg, IG measured after 10 days by H and E staining method; type: organism-based; settings: in vivo, po, 240 h, dose 1000-1500 mg/kg, time 10 day; procedure, shortened: as §4
[15] = Acute toxicity in ICR mouse assessed as pathological changes in liver at 1000 to 1500 mg/kg, IG measured after 10 days by H and E staining method; type: organism-based; settings: in vivo, po, 240 h, dose 1000-1500 mg/kg, time 10 day; procedure, shortened: as §4
[16] = AUC (0 to infinity) in Sprague-Dawley rat at 10 mg/kg, po measured at 5 to 24 hrs by UPLC-MS/MS analysis; type: ADME, organism-based; set-up: time lower 5 hrs, dose 10 mg/kg, time upper 24 hrs, route po; settings: in vivo; procedure, shortened: as §3
RAW264.7 [17] = test: Antiinflammatory activity in LPS-induced mouse RAW264.7 cells assessed as decrease in LPS-induced TNF-alpha secretion pretreated for 30 mins followed by LPS-induction and measured after 24 hrs by ELISA analysis; type: functional, cell-based; procedure, shortened: as §5
Mus musculus [18] = test: In vivo Inhibition of NF-kappaB signalling pathway in mouse C57BL/6 lung assessed as upregulation of IkappaBalpha protein expression at 5 mg/kg, po measured for 6 hrs by Western blot analysis; type: functional, organism-based
Procedure, shortened: (§6)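 In the C57BL/6 ALI model (5 mg/kg oral every 12 h for 36 h, then intratracheal LPS 5 mg/kg, sacrifice at 6 h), lung tissue was lysed in RIPA buffer with PMSF and protein was quantified by Bradford. Samples were run on 10% SDS-PAGE and immunoblotted for p65, phospho-p65 and IκB, with GAPDH as reference.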

[19] = Toxicity in C57BL/6 mouse assessed as histopathological changes in lung at 5 mg/kg, po measured at 6 hrs by H and E staining analysis; type: organism-based; settings: in vivo
Procedure, shortened: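 Lungs from C57BL/6 mice given 5 mg/kg orally every 12 h for 36 h, then intratracheal LPS 5 mg/kg and sacrificed 6 h later, were fixed in 4% PFA, paraffin-embedded and stained with H&E.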

Mus musculus [20] = test: In vivo Inhibition of NF-kappaB signalling pathway in mouse C57BL/6 lung assessed as decrease in phosphorylated p65 level at 5 mg/kg, po measured for 6 hrs by Western blot analysis; type: functional, organism-based; procedure, shortened: as §6

Structure (SMILES): O=C(/C=C/c1ccc(OCc2cccc(Cl)c2)cc1)Nc1nc2ccccc2[nH]1
- Activity [1]: 41.13%

Structure (SMILES): COc1ccc(COc2ccc(/C=C/C(=O)Nc3nccs3)cc2)cc1
- Activity (HEK-Blue hTLR4): inactive

Structure (SMILES): Cc1cccc(COc2ccc(/C=C/C(=O)Nc3nccs3)cc2)c1
- Activity [1]: 2.28%

Structure (SMILES): O=C(/C=C/c1ccc(OCc2ccc(F)cc2)cc1)Nc1nccs1
- Activity [1]: 12.05%

Structure (SMILES): O=C(O)/C=C/c1ccccc1 [CINNAMIC ACID]
- Activity [1]: 9.51%

Structure (SMILES): O=C(/C=C/c1ccc(OCc2ccc(F)cc2)cc1)Nc1nc2ccccc2[nH]1
- Activity [1]: 29.65%

Structure (SMILES): O=C(/C=C/c1ccc(OCc2cccc(Cl)c2)cc1)Nc1nccs1
- Activity (HEK-Blue hTLR4): inactive

Structure (SMILES): CC(C)c1ccc(COc2ccc(/C=C/C(=O)Nc3nc4ccccc4s3)cc2)cc1
- Activity [1]: 14.04%

Structure (SMILES): COc1ccc(COc2ccc(/C=C/C(=O)Nc3nc4ccccc4s3)cc2)cc1
- Activity [1]: 16.39%

Structure (SMILES): O=C(/C=C/c1ccc(OCc2cccc(Cl)c2)cc1)Nc1nc2ccccc2s1
- Activity (HEK-Blue hTLR4): inactive

Structure (SMILES): COc1cccc(COc2ccc(/C=C/C(=O)Nc3nccs3)cc2)c1
- Activity (HEK-Blue hTLR4): inactive

Structure (SMILES): Cc1ccc(COc2ccc(/C=C/C(=O)Nc3nc4ccccc4s3)cc2)cc1
- Activity (HEK-Blue hTLR4): inactive

Structure (SMILES): O=C(/C=C/c1ccc(OCc2ccc3ccccc3c2)cc1)Nc1nc2ccccc2s1
- Activity [1]: 14.17%

Structure (SMILES): O=C(/C=C/c1ccc(OCc2cccc(F)c2)cc1)Nc1nccs1
- Activity [1]: 7.66%

Structure (SMILES): O=C(/C=C/c1ccc(OCc2c(Cl)cccc2Cl)cc1)Nc1nccs1
- Activity [1]: 8.16%

Structure (SMILES): O=C(/C=C/c1ccc(OCc2ccc(F)cc2)cc1)Nc1nc2ccccc2s1
- Activity [1]: 12.84%

Structure (SMILES): O=C(/C=C/c1ccc(OCc2ccc3ccccc3c2)cc1)Nc1nc2ccccc2[nH]1
- Activity [1]: 9.07%

Structure (SMILES): COc1cccc(COc2ccc(/C=C/C(=O)Nc3nc4ccccc4[nH]3)cc2)c1
- Activity (Mus musculus [2]): Active
- AUC(0-t) [3]: 462 ng·h/mL
- Activity [1]: 64.3%
- Activity [4]: Non-Toxic
- Activity (Homo sapiens): Active
- Activity [5]: Non-Toxic
- Activity [6]: Non-Toxic
- half-life [7]: 4.25 h
- Tmax [8]: 3.5 h
- Cmax [9]: 163 ng/mL
- Activity (Mus musculus [10]): Active
- Activity (RAW264.7 [11]): Active
- IC50 (RAW264.7 [12]): 2.58 µM
- Activity (RAW264.7 [12]; dose 1-10 µM, time 24.5 hrs): Dose-Dependent Effect
- Activity (Mus musculus [13]): Active
- Activity [14]: Non-Toxic
- Activity [15]: Non-Toxic
- AUC(0-inf) [16]: 465 ng·h/mL
- IC50 (RAW264.7 [17]): 8.41 µM
- Activity (RAW264.7 [17]; dose 1-10 µM, time 24.5 hrs): Dose-Dependent Effect
- Activity (Mus musculus [18]): Active
- Activity [19]: Non-Toxic
- inhibition (Mus musculus [20]): Active

Structure (SMILES): CC(C)c1ccc(COc2ccc(/C=C/C(=O)Nc3nccs3)cc2)cc1
- Activity (HEK-Blue hTLR4): inactive

Structure (SMILES): Cc1ccc(COc2ccc(/C=C/C(=O)Nc3nccs3)cc2)cc1
- Activity [1]: 15.31%

Structure (SMILES): Cc1cccc(COc2ccc(/C=C/C(=O)Nc3nc4ccccc4s3)cc2)c1
- Activity [1]: 9.26%

Structure (SMILES): O=C(/C=C/c1ccc(OCc2cccc(F)c2)cc1)Nc1nc2ccccc2s1
- Activity [1]: 19%

Structure (SMILES): Cc1ccc(COc2ccc(/C=C/C(=O)Nc3nc4ccccc4[nH]3)cc2)cc1
- Activity [1]: 43.08%

Structure (SMILES): O=C(/C=C/c1ccc(OCc2c(Cl)cccc2Cl)cc1)Nc1nc2ccccc2[nH]1
- Activity [1]: 19.64%

Structure (SMILES): O=C(/C=C/c1ccc(OCc2c(Cl)cccc2Cl)cc1)Nc1nc2ccccc2s1
- Activity [1]: 11.99%

Structure (SMILES): COc1cccc(COc2ccc(/C=C/C(=O)Nc3nc4ccccc4s3)cc2)c1
- Activity [1]: 14.12%

Structure (SMILES): O=C(/C=C/c1ccc(OCc2ccc3ccccc3c2)cc1)Nc1nccs1
- Activity [1]: 3.63%

Structure (SMILES): O=C(/C=C/c1ccc(OCc2cccc(F)c2)cc1)Nc1nc2ccccc2[nH]1
- Activity [1]: 55.45%
